{
  "source": "ChEMBL document CHEMBL2021883",
  "about": "“Amino acid, dipeptide and pseudodipeptide conjugates of ring-substituted 8-aminoquinolines: synthesis and evaluation of anti-infective, β-haematin inhibition and cytotoxic activities” (Eur J Med Chem, 2012)",
  "key": {"[1]": {"test_system": "Staphylococcus aureus", "assay": "Antimicrobial activity against Staphylococcus aureus ATCC 29213 by CLSI method", "format": "functional, organism-based"}, "[2]": {"assay": "Selectivity index, ratio of IC50 for african green monkey Vero cells to IC50 for chloroquine-sensitive Plasmodium falciparum D6", "format": "toxicity, cell-based", "settings": "Vero cells versus Plasmodium falciparum D6, read-out: Ratio IC50"}, "[3]": {"assay": "Selectivity index, ratio of IC50 for african green monkey Vero cells to IC50 for chloroquine-resistant Plasmodium falciparum W2", "format": "toxicity, cell-based", "settings": "Vero cells versus Plasmodium falciparum W2, read-out: Ratio IC50"}, "[4]": {"test_system": "Mycobacterium intracellulare", "assay": "Antimicrobial activity against Mycobacterium intracellulare ATCC 23068 by Franzblau method", "format": "functional, organism-based"}, "[5]": {"test_system": "Plasmodium berghei", "assay": "Antimalarial activity against Plasmodium berghei blood-schizont in mouse malaria model assessed as disease curative activity at 100 mg/kg, po after 60 days", "format": "functional", "summary_of_the_method": "(§1)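 P. berghei-infected mice, 6 per group, received compound orally once daily for 4 days at 10, 25, 50 or 100 mg/kg/day. \"Active\" meant all treated animals were parasitaemia-negative up to D+7. \"Curative\" meant complete parasite elimination with survival to D+60. Outcomes were recorded as cured/total.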"}, "[6]": {"test_system": "Plasmodium falciparum", "assay": "Antimalarial activity against chloroquine-sensitive Plasmodium falciparum D6 assessed as plasmodial LDH activity", "format": "functional, organism-based"}, "[7]": {"test_system": "Vero", "assay": "Cytotoxicity against african green monkey Vero cells upto 23.8 […] by neutral dye assay", "format": "cell-based, Chlorocebus sabaeus", "summary_of_the_method": "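Vero monkey kidney cells were exposed to compound up to a highest concentration of 23.8, with viability read by neutral red uptake.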"}, "[8]": {"test_system": "Plasmodium berghei", "assay": "Antimalarial activity against Plasmodium berghei blood-schizont in mouse malaria model assessed as elimination of parasitemia at 50 mg/kg, po for 4 days for 4 days measured after 7 days", "format": "functional, organism-based", "set-up": "dose 50 mg/kg", "summary_of_the_method": "as §1"}, "[9]": {"test_system": "Pseudomonas aeruginosa", "assay": "Antimicrobial activity against Pseudomonas aeruginosa ATCC 27853 by CLSI method", "format": "functional, organism-based", "summary_of_the_method": "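Antibacterial testing used CLSI/NCCLS broth dilution for aerobically growing bacteria, with 20 as the highest test concentration.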"}, "[10]": {"test_system": "Plasmodium berghei", "assay": "Antimalarial activity against Plasmodium berghei blood-schizont in mouse malaria model assessed as elimination of parasitemia at 10 mg/kg, po for 4 days for 4 days measured after 7 days", "format": "functional, organism-based", "set-up": "dose 10 mg/kg", "summary_of_the_method": "as §1"}, "[11]": {"test_system": "Plasmodium falciparum", "assay": "Antimalarial activity against chloroquine-resistant Plasmodium falciparum W2 assessed as plasmodial LDH activity", "format": "functional, organism-based"}, "[12]": {"test_system": "Escherichia coli", "assay": "Antimicrobial activity against Escherichia coli ATCC 35218 by CLSI method", "format": "functional, organism-based"}, "[13]": {"test_system": "Leishmania donovani", "assay": "Antileishmanial activity against Leishmania donovani promastigote by Alamar Blue assay", "format": "functional, organism-based"}, "[14]": {"test_system": "Staphylococcus aureus", "assay": "Antimicrobial activity against methicillin-resistant Staphylococcus aureus ATCC 43300 by CLSI method", "format": "functional, organism-based"}, "[15]": {"assay": "Ratio of chloroquine IC50 to compound IC50 for inhibition of beta-hematin formation"}, "[16]": {"assay": "Inhibition of beta-hematin formation", "format": "functional"}, "[17]": {"test_system": "Plasmodium berghei", "assay": "Antimalarial activity against Plasmodium berghei blood-schizont in mouse malaria model assessed as elimination of parasitemia at 25 mg/kg, po for 4 days for 4 days measured after 7 days", "format": "functional, organism-based", "set-up": "dose 25 mg/kg", "summary_of_the_method": "as §1"}, "[18]": {"test_system": "Candida albicans", "assay": "Fungicidal activity against Candida albicans at 20 ug/ml", "format": "functional, organism-based", "summary_of_the_method": "(§2)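 Broth dilution antifungal testing followed the NCCLS reference method for yeasts, with 20 as the highest test concentration. MIC was the lowest concentration with no detectable growth. MFC was the lowest concentration killing the organism.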"}, "[19]": {"test_system": "Cryptococcus neoformans", "assay": "Antifungal activity against Cryptococcus neoformans", "format": "functional, organism-based", "summary_of_the_method": "(§3)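 Yeasts and A. fumigatus were tested by broth microdilution following the NCCLS antifungal standards. The highest test concentration was 20.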"}, "[20]": {"test_system": "Pichia kudriavzevii", "assay": "Antifungal activity against Candida krusei at 20 ug/ml", "format": "functional, organism-based", "summary_of_the_method": "as §2"}, "[21]": {"test_system": "Cryptococcus neoformans", "assay": "Fungicidal activity against Cryptococcus neoformans at 20 ug/ml", "format": "functional, organism-based", "summary_of_the_method": "as §2"}, "[22]": {"test_system": "Candida albicans", "assay": "Antifungal activity against Candida albicans at 20 ug/ml", "format": "functional, organism-based", "summary_of_the_method": "as §2"}, "[23]": {"test_system": "Aspergillus fumigatus", "assay": "Antifungal activity against Aspergillus fumigatus", "format": "functional, organism-based", "summary_of_the_method": "as §3"}, "[24]": {"test_system": "Nakaseomyces glabratus", "assay": "Antifungal activity against Candida glabrata at 20 ug/ml", "format": "functional, organism-based", "summary_of_the_method": "as §2"}, "[25]": {"test_system": "Nakaseomyces glabratus", "assay": "Fungicidal activity against Candida glabrata at 20 ug/ml", "format": "functional, organism-based", "summary_of_the_method": "as §2"}, "[26]": {"test_system": "Pichia kudriavzevii", "assay": "Fungicidal activity against Candida krusei at 20 ug/ml", "format": "functional, organism-based", "summary_of_the_method": "as §2"}},
  "note": "Activity calls are given as the source filed them. Unless noted, the rule behind the calls is not given here.",
  "data": [
    {"smiles": "COc1cc(NC(C)CCCNC(=O)C[C@H](NC(=O)[C@@H](N)CCCCN)C(=O)O)c2ncccc2c1", "note": "(some centres undefined)", "values": [
      {"measurement": "Activity", "setting": "[1]", "result": "inactive"},
      {"measurement": "selectivity ratio", "setting": "[2]", "result": "> 183"},
      {"measurement": "selectivity ratio", "setting": "[3]", "result": "> 91.5"},
      {"measurement": "Activity", "setting": "[4]", "result": "inactive"},
      {"measurement": "Activity", "setting": "[5]", "result": 100, "unit": "%"},
      {"measurement": "IC50", "setting": "[6]; Plasmodium falciparum, D6, read-out: IC50", "result": 0.13, "unit": "µg/mL"},
      {"measurement": "IC50", "setting": "[7]", "result": "Non-toxic"},
      {"measurement": "Activity", "setting": "[8]", "result": "Active"},
      {"measurement": "Activity", "setting": "[9]", "result": "inactive"},
      {"measurement": "Activity", "setting": "[10]", "result": "Active"},
      {"measurement": "IC50", "setting": "[11]; Plasmodium falciparum, W2, read-out: IC50", "result": 0.26, "unit": "µg/mL"},
      {"measurement": "Activity", "setting": "[12]", "result": "inactive"},
      {"measurement": "IC50", "setting": "[13]", "result": "Not Active"},
      {"measurement": "IC90", "setting": "[13]", "result": "inactive"},
      {"measurement": "Activity", "setting": "[14]", "result": "inactive"},
      {"measurement": "Ratio IC50", "setting": "[15]", "result": 16},
      {"measurement": "IC50", "setting": "[16]", "result": 5.8, "unit": "µM"},
      {"measurement": "Activity", "setting": "[17]", "result": "Active"}
    ]},
    {"smiles": "COc1cc(NC(C)CCCNC(=O)CC[C@@H](NC(=O)[C@H](N)CCCCN)C(=O)O)c2nc(C(C)(C)C)ccc2c1", "note": "(some centres undefined)", "values": [
      {"measurement": "Activity", "setting": "[18]", "result": "inactive"},
      {"measurement": "Activity", "setting": "[1]", "result": "inactive"},
      {"measurement": "Activity", "setting": "[4]", "result": "inactive"},
      {"measurement": "IC50", "setting": "[19]", "result": 15.2, "unit": "µg/mL"},
      {"measurement": "MIC", "setting": "[19]", "result": 20, "unit": "µg/mL"},
      {"measurement": "Activity", "setting": "[20]", "result": "inactive"},
      {"measurement": "IC50", "setting": "[6]", "result": "Not Active"},
      {"measurement": "IC50", "setting": "[7]", "result": "Non-toxic"},
      {"measurement": "Activity", "setting": "[21]", "result": "inactive"},
      {"measurement": "Activity", "setting": "[9]", "result": "inactive"},
      {"measurement": "Activity", "setting": "[22]", "result": "inactive"},
      {"measurement": "Activity", "setting": "[23]", "result": "inactive"},
      {"measurement": "IC50", "setting": "[11]", "result": "Not Active"},
      {"measurement": "Activity", "setting": "[12]", "result": "inactive"},
      {"measurement": "IC50", "setting": "[13]", "result": "Not Active"},
      {"measurement": "IC90", "setting": "[13]", "result": "inactive"},
      {"measurement": "Activity", "setting": "[24]", "result": "inactive"},
      {"measurement": "Activity", "setting": "[14]", "result": "inactive"},
      {"measurement": "IC50", "setting": "[16]", "result": "> 1000", "unit": "µM"},
      {"measurement": "Activity", "setting": "[25]", "result": "inactive"},
      {"measurement": "Activity", "setting": "[26]", "result": "inactive"}
    ]}
  ]
}
